# PREPL inhibitor: PREPL enzyme inhibitors, primary screen, biochemical, fluorescence polarization; Prolyl endopeptidase-like (Homo sapiens), Q4J6C6; recombinant PREPL, fluorescence polarization activity-based probe; inhibition, % at 5.96 µM; 0.68% of 320,000 active; AID 2751, 2010; in the data active = inhibition above about 43%
# Target sequence (Q4J6C6 whole entry, looked up): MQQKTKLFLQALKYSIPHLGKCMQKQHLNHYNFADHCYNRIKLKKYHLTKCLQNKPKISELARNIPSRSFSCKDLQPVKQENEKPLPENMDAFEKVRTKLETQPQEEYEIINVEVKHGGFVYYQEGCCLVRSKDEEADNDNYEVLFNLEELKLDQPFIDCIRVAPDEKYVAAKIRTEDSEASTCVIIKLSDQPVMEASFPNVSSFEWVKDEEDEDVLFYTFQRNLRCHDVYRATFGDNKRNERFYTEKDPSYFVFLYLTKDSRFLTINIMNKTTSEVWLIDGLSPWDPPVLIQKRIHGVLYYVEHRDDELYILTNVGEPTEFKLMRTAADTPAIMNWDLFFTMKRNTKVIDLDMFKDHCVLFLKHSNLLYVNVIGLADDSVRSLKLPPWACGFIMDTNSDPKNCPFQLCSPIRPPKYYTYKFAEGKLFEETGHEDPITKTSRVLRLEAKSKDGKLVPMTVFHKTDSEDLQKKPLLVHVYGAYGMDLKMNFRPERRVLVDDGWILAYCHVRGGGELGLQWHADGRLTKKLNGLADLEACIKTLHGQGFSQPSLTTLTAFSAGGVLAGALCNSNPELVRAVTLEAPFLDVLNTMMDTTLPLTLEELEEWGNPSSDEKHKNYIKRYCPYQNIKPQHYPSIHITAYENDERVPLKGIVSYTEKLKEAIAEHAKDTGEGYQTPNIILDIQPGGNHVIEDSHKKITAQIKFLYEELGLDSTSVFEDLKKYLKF
# eLon inh: inhibitors of E. coli Lon protease, primary screen, biochemical, fluorescence polarization; inhibition, % at 7.94 µM; purified E. coli Lon protease; 0.42% of 360,000 active; P0A9M0; in the data active = inhibition above about 13%, passing the limit was not always enough
# MT1-MMP act inh: blockers of MT1-MMP proenzyme processing, primary screen, HT1080 RFP-PRO-GFP cells, GFP/RFP fluorescence. Matrix metalloproteinase-14 (Homo sapiens), P50281. GFP/RFP ratio fluorescence, overnight; percent of plate control window, DMSO zero. GFP/RFP ratio change, % at 20 µM. 0.061% of 360,000 active. AID 651647, 2012;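 active = GFP/RFP ratio change of at least 30% with cell ATP level not reduced by more than half and red fluorescence within 50% of control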
#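 Assay system: HT1080 cells carrying an RFP-PRO-GFP reporter | Dosing: Single dose of 20 µM compound, 1% DMSO final | Incubation: Cells overnight before dosing, compound overnight, 37 °C, 5% CO2 | Evaluation: GFP/RFP fluorescence ratio | Control set: DMSO and RFP-L50D-GFP cell wells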
# SKN-1 block: suppressors of acrylamide-induced Pgst-4::GFP reporter in worms, primary screen, SKN-1 inhibitor project, whole organism, uHTS, GFP/RFP fluorescence ratio, strain VP596 | C. elegans VP596 Pgst-4::GFP/RFP ratio, 24 h | inhibition, % at 21.8 µM | 0.49% of 360,000 active | AID 624304, 2012;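 active = interference check ratio from 0.5 to 1.5 plus GFP to RFP signal ratio inhibition reaching or exceeding a fixed threshold, cut at about 30% in these data, passing the limit was not always enough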
# Tb MetRS inh: T. brucei MetRS inhibitors, primary screen, biochemical, luminescence; purified T. brucei MetRS, ATP depletion, Kinase-Glo luminescence; inhibition, % at 11.9 µM; 0.4% of 360,000 active; AID 624268, 2012;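 active = inhibition above a per-plate cutoff of the control wells' mean inhibition plus 3 SD, cut at about 5.5% in these data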
#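 System: purified T. brucei MetRS enzyme / Detection: Kinase-Glo luciferase luminescence reporting remaining unconsumed ATP / Medium: HEPES buffer with MgCl2, KCl, DTT, spermine, BSA, pyrophosphatase / Replication: singlicate, one well per compound / Evaluation: percent inhibition relative to median high and low control wells / Schedule: 2 h aminoacylation at 25 °C after 15 min preincubation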
# iPSC survival up: enhancers of single-cell hiPSC survival, primary screen, ATPlite luminescence | 100% = ROCK inhibitor wells, 0% = DMSO | survival enhancement, % at 20 µM | 0.044% of 360,000 active | AID 602274, 2012; in the data active = survival enhancement above about 18%;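 also: cells exposed to compounds for 16 hours before the ATP read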
# E coli Lon conf: E. coli Lon protease inhibitor retest, confirmation, biochemical, fluorescence polarization. shares compounds with eLon inh. 31% of 1,400 active. purified E. coli Lon. inhibition, % at 7.94 µM; in the data active = inhibition above about 16%
# Hits are given with their value; n = inactive; x = no result given; + = active, no number. An excerpt weighted towards active compounds, which were near 1.8% of everything screened.
SMILES,PREPL inhibitor,eLon inh,MT1-MMP act inh,SKN-1 block,Tb MetRS inh,iPSC survival up,E coli Lon conf
COc1ccc(/C=C2\CCc3c2nc2ccccc2c3C(=O)O)cc1OC,n,65,n,n,n,n,n
Cc1ccc(CC(C)(O)CC(C)(O)Cc2ccc(C)cc2)cc1 (centres undefined),x,n,n,n,n,n,x
CCN(CC)C(=O)[C@H]1C[C@H](CC(=O)NCCc2ccccn2)C(=O)N2CCc3c([nH]c4cc(-c5ccco5)ccc34)[C@]12C,x,n,n,n,n,n,x
CC(C)C(NS(=O)(=O)c1ccccc1)C(=O)N1CCN(C(=O)c2ccco2)CC1 (centres undefined),n,n,n,n,n,n,x
CCOc1ccccc1-c1ccc(C(=O)NCc2ccc(Cl)cc2)o1,x,n,n,n,n,n,x
C/C(=N\NC(=S)NCCc1ccccc1)c1cccs1,n,101,n,n,n,n,57
Nc1ccc2c(O)cc(S(=O)(=O)O)cc2c1,x,137,n,n,n,n,n
COc1ccc(S(=O)(=O)NCc2ccc3c(c2)cc(C)n3C)cc1,n,15,n,n,n,n,n
CCN(CC)C(=S)Nc1ccc(Cl)c(Cl)c1,n,17,n,n,n,n,32
COc1ccc2[nH]cc(CCNC(=O)CC[C@H]3O[C@@H](n4cc(C)c(=O)[nH]c4=O)C[C@@H]3O)c2c1,x,13,n,n,n,n,n
O=C(NC1CCOc2ccccc21)c1ccccn1 (centres undefined),n,n,n,n,n,n,x
O=c1oc2ccc(Br)cc2cc1-c1nc2ccccc2o1,n,n,n,n,n,n,x
Cc1ccc(NC(=O)CCN2C(=O)c3ccccc3C2=O)cc1,n,n,n,n,n,n,x
Nc1nonc1N/N=C/c1c(O)ccc2ccccc12,n,n,n,n,n,n,x
Nc1cccc2c(O)cc(S(=O)(=O)O)cc12,x,65,x,n,n,n,n
C/C(=N\NC(=O)CC1N=C(Cc2ccccc2)NNC1=O)c1ccc(Br)cc1 (centres undefined),n,n,n,n,n,n,x
COc1ccc(-n2c3c(cc(C#N)c2=O)C(=O)CCC3)cc1,n,n,n,n,n,n,x
O=C1C(=O)c2ccc(-c3ccccc3)cc2-c2ccccc21,n,n,n,n,n,n,x
Cc1cc(C)cc(NC(=O)CN2CCC(NC(=O)c3ccccc3F)CC2)c1,n,n,n,n,n,n,x
C=CCN(c1nc(C)c(Br)c(OC)n1)S(=O)(=O)c1ccc(C)cc1,n,49.2,n,n,n,n,n
Cn1ccc2c(N3CCCC3)cc3c(c21)C1CCC3O1 (centres undefined),x,30.2,n,n,n,n,n
COc1ccc(NC(=O)CNC(c2ccccc2)c2ccccc2)cc1Cl,n,18,n,n,n,n,n
CSCCC(NS(=O)(=O)c1cccc(C(F)(F)F)c1)C(=O)N1CCN(C(=O)c2ccco2)CC1 (centres undefined),x,52,n,n,n,n,n
CCCCc1ncc(CN2CCC(n3nccc3NC(=O)c3ccccc3Cl)CC2)[nH]1,n,19,n,n,n,n,n
CCCN1CCCc2ccccc21,n,n,n,n,n,n,x
SMILES,PREPL inhibitor,eLon inh,MT1-MMP act inh,SKN-1 block,Tb MetRS inh,iPSC survival up,E coli Lon conf
Cn1c2ccccc2c2cc(/C=N/NC(=O)c3ccc(N)cc3)ccc21,n,20,n,n,n,n,n
Cc1nnc(SCC(=O)NCC2COc3ccccc3O2)s1 (centres undefined),n,n,n,n,n,n,x
COC(=O)c1[nH]c2ccccc2c1NC(=O)C(C)N1CCN(C(=O)c2ccco2)CC1 (centres undefined),n,n,n,n,n,n,x
COc1ccc(C2C(C#N)=C(N)Oc3cc(C)[nH]c(=O)c32)cc1OC (centres undefined),n,n,n,n,n,n,x
CC(=O)c1c(Cl)nc2cccc3c2c1-c1ccccc1C3=O,n,24,n,n,n,n,28
c1cc(-c2ccoc2)n2ccnc2c1,x,73,n,n,n,n,n
COc1ccc(NC(=O)/C(Cl)=C(/Cl)S(=O)Cc2ccccc2)cn1 (centres undefined),n,n,n,n,n,n,x
O=C(Cc1c(Cl)cccc1Cl)Nc1ccc(S(=O)(=O)Nc2ncccn2)cc1,n,19,n,n,n,n,n
COCCNC(=O)c1c[nH]c2ccc(S(=O)(=O)Nc3ccccc3F)cc2c1=O,n,18,n,n,n,n,n
Cc1ccc(NC(=O)COC(=O)c2ccc(Br)o2)cc1S(=O)(=O)N1CCCCC1,n,23,n,n,n,n,20
CCCCC(=O)N1CCN(c2nc3ccc(F)cc3s2)CC1,n,n,n,n,n,n,x
CCOC(=O)c1c(C)oc2c1c(C=NCCC(=O)O)c(O)c1ccccc12,n,15,n,37,n,n,30
CCOP(=O)(OCC)C(NC(=O)c1cc([N+](=O)[O-])cc([N+](=O)[O-])c1)C(F)(F)F (centres undefined),n,20.7,n,n,n,n,24.4
Cc1cc2cc(CNC(=S)NC3CCCCC3)ccc2n1C,n,n,n,n,n,n,x
CCn1c(=O)c2ccccc2n2c(SCC(=O)N3CCc4ccccc4C3)nnc12,n,n,n,n,n,n,x
COc1cc(C)c2c(c1C=O)Oc1c(c(C)c(O)c3c1C(O)OC3=O)OC2=O (centres undefined),n,57,n,n,n,n,16
COc1cccc(OC)c1C(=O)NNC(=O)c1cccc(COc2ccc3c(c2)CCC3)c1,n,15,n,n,n,n,n
O=C(O)c1ccc(N2C(=O)c3ccccc3C2=O)cc1[N+](=O)[O-],x,n,n,n,n,n,x
Cc1n[nH]c(=O)n(N=Cc2cccs2)c1=O,x,n,n,n,n,n,x
COC(=O)c1ccc(-c2nc(CN3CCN(C(=O)c4ccco4)CC3)c(C)o2)cc1,x,15,n,n,n,n,n
COc1ccc(-c2csc(Cc3nnc(N4CCOCC4)n3-c3ccccc3)n2)cc1OC,n,n,n,n,n,n,x
COC(CNC(=O)c1cccnc1)OC,n,n,n,n,n,n,x
Cc1cccc(CCN2C(N(C)C)=NC[C@@H]2CC(C)C)c1,n,n,n,n,n,n,x

# Screening data as filed in PubChem BioAssay.
